Experimental data as given in ChEMBL document CHEMBL5661972, “In vitro biological activity of a novel small-molecule inhibitor of polo-like kinase 1” (Mol Cancer Ther, 2007).
Activity calls are given as the source filed them. The rule behind the calls is not given here.

Key:
[1] = biological target: Serine/threonine-protein kinase PLK1 (Homo sapiens, UniProt P53350); assay: Inhibition of human PLK1 expressed in baculovirus infected in Trichoplusia ni cells using Biotin-Ahx-SFNDTLDFD as substrate in presence of ATP by TopCount scintillation proximity assay; parameters: species or system Trichoplusia ni cell
How it was run: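 Baculovirus-expressed PLK1 kinase domain (2 nmol/L) in 25 mmol/L HEPES pH 7.2, 15 mmol/L MgCl2, 1 μmol/L ATP plus [γ-33P]ATP, 1 μmol/L biotinylated peptide substrate, BSA and DTT; 1–1.5 h at 22°C. Stopped with EDTA/streptavidin SPA beads. Signal above EDTA background converted to percent inhibition versus DMSO-only wells.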

CDK1/Cyclin A = CDK1/Cyclin A (Homo sapiens, UniProt P06493); assay: Inhibition of CDK1/cyclin A (unknown origin); format: protein-complex assay
[2] = biological target: Mitogen-activated protein kinase 14 (Homo sapiens, UniProt Q16539); assay: Inhibition of p38alpha (unknown origin)
HeLa [3] = assay: Antiproliferative activity against human HeLa cells assessed as inhibition of cell growth; format: functional, cell-based
MES-SA = assay: Antiproliferative activity against human MES-SA cells assessed as inhibition of cell growth; format: functional, cell-based
How it was run: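 Cells grown 3 days in 96-well plates, seeded so vehicle controls stay in log growth (MES-SA/DX5 7,000, MES-SA 6,000, HDF 5,000 per well). Exposed to 3-fold dilutions, 30–0.00152 μmol/L, in medium with 5% FBS, 50 μg/mL gentamicin and 0.3% (v/v) DMSO. HDF medium was low-glucose DMEM; MES-SA lines used McCoy's 5A.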

[4] = Selectivity ratio of IC50 for cytotoxicity against human HDF cells to IC50 for antiproliferative activity against human A549 cells; format: toxicity, cell-based; settings: HDF cells versus A549 cells, read-out: Ratio IC50
[5] = Selectivity ratio of IC50 for cytotoxicity against human HDF cells to IC50 for antiproliferative activity against human BT-474 cells; format: toxicity, cell-based; settings: HDF cells versus BT-474 cells, read-out: Ratio IC50
[6] = Selectivity ratio of IC50 for cytotoxicity against human HDF cells to IC50 for anti-proliferative activity against human HeLa cells; format: toxicity, cell-based; settings: HDF cells versus HeLa cells, read-out: Ratio IC50
HeLa [7] = assay: Inhibition of p53-PLK1 in human HeLa cells assessed as inhibition of p53 phosphorylation at Ser15 residue by Western blotting analysis; format: cell-based; settings: dose 0.0015-30 µM
How it was run: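 HeLa cells with tet-inducible p53-PLK1 fusion induced overnight with 125 ng/mL doxycycline, then treated 6 h with 3-fold dilutions (30–0.00152 μmol/L). Lysates resolved on 4–12% Bis-Tris gels, transferred to nitrocellulose, probed for phospho-Ser15 p53 or total p53.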

NHDF [8] = assay: Induction of cell cycle arrest in human HDF cells assessed as accumulation of cells at G1 phase at 3 micromol/L incubated for 24 hrs by propidium iodide staining based flow cytometry analysis (reference value: 57.0 %); format: toxicity; settings: 3 µM, dose 3 µmol/L
How it was run: (§1)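 Cells seeded in six-well plates at densities that keep them in log growth (HDF 120,000, 60,000 or 30,000; H460 100,000, 50,000 or 25,000 per well for 24, 48 or 72 h). Treated with 1 or 3 μmol/L. Floating and adherent cells collected, ethanol-fixed, permeabilized with Triton X-100 and stained with propidium iodide. DNA content read by flow cytometry as % singlet cells.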

NHDF [9] = assay: Induction of cell cycle arrest in human HDF cells assessed as accumulation of cells at S phase at 1 micromol/L incubated for 24 hrs by propidium iodide staining based flow cytometry analysis (reference value: 13.2 %); format: toxicity; settings: 1 µM, dose 1 µmol/L; how it was run: as §1
NHDF [10] = assay: Induction of cell cycle arrest in human HDF cells assessed as accumulation of cells at Sub-2N phase at 1 micromol/L incubated for 24 hrs by propidium iodide staining based flow cytometry analysis (reference value: 0.2 %); format: toxicity; settings: 1 µM, dose 1 µmol/L; how it was run: as §1
NHDF [11] = assay: Induction of cell cycle arrest in human HDF cells assessed as accumulation of cells at G1 phase at 1 micromol/L incubated for 48 hrs by propidium iodide staining based flow cytometry analysis (reference value: 72.8 %); format: toxicity; settings: 1 µM, dose 1 µmol/L; how it was run: as §1
NHDF [12] = assay: Induction of cell cycle arrest in human HDF cells assessed as accumulation of cells at G1 phase at 3 micromol/L incubated for 48 hrs by propidium iodide staining based flow cytometry analysis (reference value: 72.8 %); format: toxicity; settings: 3 µM, dose 3 µmol/L; how it was run: as §1
NHDF [13] = assay: Induction of cell cycle arrest in human HDF cells assessed as accumulation of cells at Sub-2N phase at 1 micromol/L incubated for 48 hrs by propidium iodide staining based flow cytometry analysis (reference value: 0.5 %); format: toxicity; settings: 1 µM, dose 1 µmol/L; how it was run: as §1
NHDF [14] = assay: Induction of cell cycle arrest in human HDF cells assessed as accumulation of cells at >4N phase at 3 micromol/L incubated for 48 hrs by propidium iodide staining based flow cytometry analysis (reference value: 3.0 %); format: toxicity; settings: 3 µM, dose 3 µmol/L; how it was run: as §1
NHDF [15] = assay: Induction of cell cycle arrest in human HDF cells assessed as accumulation of cells at G1 phase at 3 micromol/L incubated for 72 hrs by propidium iodide staining based flow cytometry analysis (reference value: 85.6 %); format: toxicity; settings: 3 µM, dose 3 µmol/L; how it was run: as §1
NHDF [16] = assay: Induction of cell cycle arrest in human HDF cells assessed as accumulation of cells at G2-M phase at 1 micromol/L incubated for 72 hrs by propidium iodide staining based flow cytometry analysis (reference value: 8.2 %); format: toxicity; settings: 1 µM, dose 1 µmol/L; how it was run: as §1
NCI-H460 [17] = assay: Induction of cell cycle arrest in human NCI-H460 cells assessed as accumulation of cells at G1 phase at 1 micromol/L incubated for 24 hrs by propidium iodide staining based flow cytometry analysis (reference value: 45.5 %); format: functional; settings: dose 1 µmol/L, at 1 µM; how it was run: as §1
NCI-H460 [18] = assay: Induction of cell cycle arrest in human NCI-H460 cells assessed as accumulation of cells at S phase at 3 micromol/L incubated for 24 hrs by propidium iodide staining based flow cytometry analysis (reference value: 23.2 %); format: functional; settings: dose 3 µmol/L, at 3 µM
NCI-H460 [19] = assay: Induction of cell cycle arrest in human NCI-H460 cells assessed as accumulation of cells at G2-M phase at 3 micromol/L incubated for 24 hrs by propidium iodide staining based flow cytometry analysis (reference value: 19.8 %); format: functional; settings: dose 3 µmol/L, at 3 µM
NCI-H460 [20] = assay: Induction of cell cycle arrest in human NCI-H460 cells assessed as accumulation of cells at Sub-2N phase at 1 micromol/L incubated for 48 hrs by propidium iodide staining based flow cytometry analysis (reference value: 2.5 %); format: functional; settings: dose 1 µmol/L, at 1 µM
NCI-H460 [21] = assay: Induction of cell cycle arrest in human NCI-H460 cells assessed as accumulation of cells at >4N phase at 1 micromol/L incubated for 48 hrs by propidium iodide staining based flow cytometry analysis (reference value: 0.9 %); format: functional; settings: dose 1 µmol/L, at 1 µM; how it was run: as §1
NCI-H460 [22] = assay: Induction of cell cycle arrest in human NCI-H460 cells assessed as accumulation of cells at S phase at 3 micromol/L incubated for 72 hrs by propidium iodide staining based flow cytometry analysis (reference value: 17.8 %); format: functional; settings: dose 3 µmol/L, at 3 µM
NCI-H460 [23] = assay: Induction of apoptosis in human NCI-H460 cells assessed as PARP cleavage at 5 micromol/L incubated for 22 to 72 hrs by Western blotting analysis; format: functional, cell-based; settings: dose 5.0 µmol/L, time 22-72 hrs
How it was run: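 H460 cells seeded at 320,000 per well in six-well plates and given 5 μmol/L for 22, 30, 46, 55 and 72 h. Lysed in caspase assay buffer, run on 4–12% Bis-Tris gels and immunoblotted with an anti-PARP antibody that detects both the 116-kDa intact protein and the 85-kDa fragment.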

Chain of CDK1/Cyclin A (P06493 whole entry): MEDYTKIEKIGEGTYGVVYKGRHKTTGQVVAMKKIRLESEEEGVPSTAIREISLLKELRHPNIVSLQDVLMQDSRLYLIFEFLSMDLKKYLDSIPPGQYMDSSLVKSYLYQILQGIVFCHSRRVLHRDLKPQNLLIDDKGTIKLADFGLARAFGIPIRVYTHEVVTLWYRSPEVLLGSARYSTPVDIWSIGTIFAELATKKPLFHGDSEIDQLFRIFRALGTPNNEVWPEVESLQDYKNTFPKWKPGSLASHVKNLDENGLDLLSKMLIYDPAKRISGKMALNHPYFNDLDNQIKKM
Chain of CDK1/Cyclin A (P20248 whole entry, further chain): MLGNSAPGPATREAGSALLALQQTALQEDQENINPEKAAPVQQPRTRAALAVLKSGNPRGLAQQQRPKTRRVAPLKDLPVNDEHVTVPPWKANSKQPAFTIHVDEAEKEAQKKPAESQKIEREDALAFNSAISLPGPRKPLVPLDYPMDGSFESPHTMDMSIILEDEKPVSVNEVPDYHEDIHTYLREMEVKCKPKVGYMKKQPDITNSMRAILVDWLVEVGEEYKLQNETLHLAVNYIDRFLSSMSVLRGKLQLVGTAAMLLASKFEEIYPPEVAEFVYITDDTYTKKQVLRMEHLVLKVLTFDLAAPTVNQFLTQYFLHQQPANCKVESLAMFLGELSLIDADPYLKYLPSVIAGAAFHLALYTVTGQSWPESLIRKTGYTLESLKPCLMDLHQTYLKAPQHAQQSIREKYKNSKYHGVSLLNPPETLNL
Chain of Serine/threonine-protein kinase PLK1 (P53350 whole entry, the tested form may be a part): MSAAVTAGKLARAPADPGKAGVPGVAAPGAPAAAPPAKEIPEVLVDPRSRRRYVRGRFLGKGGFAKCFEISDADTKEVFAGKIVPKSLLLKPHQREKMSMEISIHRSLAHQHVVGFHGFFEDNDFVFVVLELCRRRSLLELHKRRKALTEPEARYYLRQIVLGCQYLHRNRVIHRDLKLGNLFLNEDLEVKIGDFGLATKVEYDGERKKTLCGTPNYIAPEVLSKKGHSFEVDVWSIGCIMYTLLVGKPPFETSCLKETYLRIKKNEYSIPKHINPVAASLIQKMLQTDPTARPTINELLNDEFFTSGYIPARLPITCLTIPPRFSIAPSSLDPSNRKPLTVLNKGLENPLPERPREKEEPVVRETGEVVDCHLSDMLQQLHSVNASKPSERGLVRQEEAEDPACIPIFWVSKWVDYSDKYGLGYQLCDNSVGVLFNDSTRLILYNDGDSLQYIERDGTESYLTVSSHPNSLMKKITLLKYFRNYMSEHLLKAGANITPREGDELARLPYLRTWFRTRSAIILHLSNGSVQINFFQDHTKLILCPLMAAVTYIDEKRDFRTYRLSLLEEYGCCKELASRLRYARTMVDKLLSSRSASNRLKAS
Chain of Mitogen-activated protein kinase 14 (Q16539 whole entry): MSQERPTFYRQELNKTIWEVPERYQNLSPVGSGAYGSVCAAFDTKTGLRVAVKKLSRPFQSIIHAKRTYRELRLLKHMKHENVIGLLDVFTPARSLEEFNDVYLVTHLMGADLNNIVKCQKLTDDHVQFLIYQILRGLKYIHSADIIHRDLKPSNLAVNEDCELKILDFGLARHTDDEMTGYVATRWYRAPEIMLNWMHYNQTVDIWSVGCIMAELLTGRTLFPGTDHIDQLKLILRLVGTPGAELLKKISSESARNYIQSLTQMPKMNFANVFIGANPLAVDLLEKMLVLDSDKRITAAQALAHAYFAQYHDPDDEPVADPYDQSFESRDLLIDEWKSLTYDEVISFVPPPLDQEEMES

## COc1cc2ncn(-c3cc(OCc4ccccc4C(F)(F)F)c(C(N)=O)s3)c2cc1OC [GW843682X]
[1]
  IC50: 2.2 nM
CDK1/Cyclin A
  IC50: > 10000 nM
[2]
  IC50: > 10000 nM
HeLa [3]
  IC50: 110 nM
MES-SA
  IC50: 210 nM
[4]
  selectivity ratio: > 10
[5]
  selectivity ratio: > 10
[6]
  selectivity ratio: > 10
HeLa [7]
  inhibition: Dose-Dependent Effect
NHDF [8]
  Activity: 21.1%
NHDF [9]
  Activity: 10.2%
NHDF [10]
  Activity: 0.3%
NHDF [11]
  Activity: 55.3%
NHDF [12]
  Activity: 11.3%
NHDF [13]
  Activity: 0.9%
NHDF [14]
  Activity: 11.2%
NHDF [15]
  Activity: 5.6%
NHDF [16]
  Activity: 21.6%
NCI-H460 [17]
  Activity: 27.3%
NCI-H460 [18]
  Activity: 8.4%
NCI-H460 [19]
  Activity: 37.7%
NCI-H460 [20]
  Activity: 14.4%
NCI-H460 [21]
  Activity: 29%
NCI-H460 [22]
  Activity: 3.6%
NCI-H460 [23]
  Activity: Active
